Assay results published in ChEMBL document CHEMBL5335797, “Design, Synthesis, and Evaluation of New 1H-Benzo[d]imidazole Based PqsR Inhibitors as Adjuvant Therapy for Pseudomonas aeruginosa Infections” (J Med Chem, 2024).
Active and inactive are the calls of the source. The rule behind the calls is not given here.

Tests used:
[1] = tested on: Pseudomonas aeruginosa; experiment: Inhibition of Pseudomonas aeruginosa pqsA-lux complex expressed in Pseudomonas aeruginosa PAO1-L at 10 uM by bioluminescent reporter assay
How it was run: (§1)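 Reporter strains PAO1-L and PA14 carrying chromosomal mCTX::PpqsA-lux, grown in LB at 37 °C. Inhibition read as reduced luminescence. Single-point screen at 10 μM from 10 mM DMSO stock; dose–response curves in both strains; mean ± SD, n = 2.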

[2] = tested on: Pseudomonas aeruginosa; experiment: Inhibition of Pseudomonas aeruginosa pqsA-lux complex expressed in Pseudomonas aeruginosa PA14 at 10 uM by bioluminescent reporter assay; how it was run: as §1
[3] = biological target: T1, Transcriptional regulator MvfR (Pseudomonas aeruginosa PA14) (UniProt A0A072ZLE6); experiment: Antagonist activity at PqsR in wild-type Pseudomonas aeruginosa PAO1-L assessed as inhibition of pyocyanin level at 3 times IC50 incubated for 16 hrs by absorbance based assay relative to control; conditions: filed as antagonist
T1 sequence (whole entry): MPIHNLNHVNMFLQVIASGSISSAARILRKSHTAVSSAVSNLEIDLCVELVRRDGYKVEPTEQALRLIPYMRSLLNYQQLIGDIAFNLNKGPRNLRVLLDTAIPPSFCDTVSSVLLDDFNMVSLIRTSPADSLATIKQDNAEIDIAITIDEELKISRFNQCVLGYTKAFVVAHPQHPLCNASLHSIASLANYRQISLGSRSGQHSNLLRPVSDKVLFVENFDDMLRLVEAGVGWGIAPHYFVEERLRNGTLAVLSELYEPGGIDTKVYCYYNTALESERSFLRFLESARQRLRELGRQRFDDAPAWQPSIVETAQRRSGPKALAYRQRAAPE

[4] = Inhibition of Pseudomonas aeruginosa pqsA-lux complex expressed in Pseudomonas aeruginosa PA14 by bioluminescent reporter assay; how it was run: as §1
[5] = Inhibition of Pseudomonas aeruginosa pqsA-lux complex expressed in Pseudomonas aeruginosa PAO1-L by bioluminescent reporter assay; how it was run: as §1
[6] = tested on: A549; experiment: Cytotoxicity against human A549 cells assessed as cell viability upto 100 uM incubated for 24 hrs by resazurin reduction assay; type: toxicity, cell-based; conditions: a549, 24 h
How it was run: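 A549 cells in DMEM with 10% FBS and 1% PSN, seeded at 1 × 10^4 cells/well. Compound at 1, 50 and 100 μM in sextuplicate, 24 h at 37 °C and 5% CO2. Vehicle control 1% DMSO; positive control 100 μM K2Cr2O7. Alamar blue added for 4–6 h, fluorescence read at ex 510/em 590 nm, normalized to DMSO.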

SMILES	inhibition [1]	inhibition [2]	inhibition [3]	also measured
N#CCc1ccc(OCC(O)CNc2nc3ccc(Cl)cc3s2)cc1 (stereo unspecified)	inactive	inactive	–	–
Cn1c(NCC(O)COc2ccc(CC#N)cc2)nc2cc(Cl)ccc21 (stereo unspecified)	–	–	–	IC50 [4]: Not Active; IC50 [5]: Not Active
CN1CCC(n2c(NCC(O)COc3ccc(CC#N)cc3)nc3ccc(Cl)cc32)CC1 (stereo unspecified)	–	–	–	IC50 [4]: Not Active; IC50 [5]: Not Active
N#CCc1ccc(OCC(O)CNc2nc3ccc(Cl)cc3n2CCO)cc1 (stereo unspecified)	–	–	> 50%	–
Cn1c(NCC(O)COc2ccc(CC#N)cc2)nc2ccc(Cl)cc21 (stereo unspecified)	–	–	> 50%	–

Further lines, with some results ahead:

inhibition [1]	inhibition [2]	inhibition [3]	SMILES	also measured
inactive	inactive	–	N#CCc1ccc(OCC(O)CNc2nc3ccc(Cl)cc3o2)cc1 (stereo unspecified)	–
–	–	> 50%	N#CCc1ccc(OCC(O)CNc2nc3ccc(Cl)cc3n2C2CC2)cc1 (stereo unspecified)	–
inactive	inactive	–	Cn1c(SCC(O)COc2ccc(CC#N)cc2)nc2ccc(Cl)cc21 (stereo unspecified)	–
–	–	> 50%	CCn1c(NCC(O)COc2ccc(CC#N)cc2)nc2ccc(Cl)cc21 (stereo unspecified)	–
–	–	> 50%	CC(C)n1c(NCC(O)COc2ccc(CC#N)cc2F)nc2ccc(Cl)cc21 (stereo unspecified)	Activity [6]: Non-Toxic
